{"source": "ChEMBL document CHEMBL4689842", "about": "“EUbOPEN Chemogenomics Library wave 1” (2021)", "key": {"Fibroblast": {"system": "Fibroblast", "assay": "Incucyte cell viability with human fibroblast; also: filed as whole numbers so only -1 and 0 and 1 occur", "format": "toxicity, cell-based", "conditions": "10 µM, compound concentration 10 uM"}, "U2OS": {"system": "U2OS", "assay": "Multiplex assay against U2OS", "format": "toxicity, cell-based", "conditions": "human", "outline": "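Cells were classed with CellPathfinder machine-learning gating, first as Hoechst high-intensity objects or normal cells, then (normal cells) as healthy, pyknosed or fragmented nuclei, and finally (pyknosed cells) as mitotic or apoptotic. Staining of live cells at seeding used Hoechst33342, BioTracker Green Microtubule Cytoskeleton Dye, MitoTracker Red and Annexin V Alexa Fluor 680, with imaging on a CQ1 microscope at 37°C and 5% CO2 after compound addition. Tubulin, mitochondrial-mass and membrane-permeability phenotypes are per cents of healthy-nucleus cells.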"}, "[1]": {"conditions": "12 h, 1 µM, compound concentration 1 uM, replicate 1"}, "[2]": {"conditions": "12 h, 1 µM, compound concentration 1 uM, replicate 2"}, "[3]": {"conditions": "12 h, 10 µM, compound concentration 10 uM, replicate 1"}, "[4]": {"conditions": "12 h, 10 µM, compound concentration 10 uM, replicate 2"}, "[5]": {"conditions": "24 h, 1 µM, compound concentration 1 uM, replicate 1"}, "[6]": {"conditions": "24 h, 1 µM, compound concentration 1 uM, replicate 2"}, "[7]": {"conditions": "24 h, 10 µM, compound concentration 10 uM, replicate 1"}, "[8]": {"conditions": "24 h, 10 µM, compound concentration 10 uM, replicate 2"}}, "data": [{"smiles": "Cc1ccc(NC(=O)Nc2cc(C(F)(F)F)ccc2F)cc1Nc1ccc2c(c1)NC(=O)/C2=C\\c1ccc[nH]1", "values": [{"measurement": "Growth Rate", "setting": "Fibroblast; 0 h, replicate number 1, timepoint 0 hours", "result": 0}, {"measurement": "Growth Rate", "setting": "Fibroblast; 6 h, replicate number 1, timepoint 6 hours", "result": 0}, {"measurement": "Growth Rate", "setting": "Fibroblast; 12 h, replicate number 1, timepoint 12 hours", "result": 0}, {"measurement": "Growth Rate", "setting": "Fibroblast; 18 h, replicate number 1, timepoint 18 hours", "result": 0}, {"measurement": "Growth Rate", "setting": "Fibroblast; 24 h, replicate number 1, timepoint 24 hours", "result": 0}, {"measurement": "Population Apoptotic (%)", "setting": "U2OS; [1]", "result": 32, "unit": "%"}, {"measurement": "Population Fragmented Nuclei (%)", "setting": "U2OS; [1]", "result": 15, "unit": "%"}, {"measurement": "Population Healthy Nuclei (%)", "setting": "U2OS; [1]", "result": 66, "unit": "%"}, {"measurement": "Population Hoechst High Intensity Objects (%)", "setting": "U2OS; [1]", "result": 2, "unit": "%"}, {"measurement": "Population Membrane Permeable-Phenotype (%)", "setting": "U2OS; [1]", "result": 87, "unit": "%"}, {"measurement": "Population Mitochondria Different-Phenotype (%)", "setting": "U2OS; [1]", "result": 7, "unit": "%"}, {"measurement": "Population Mitotic Cells (%)", "setting": "U2OS; [1]", "result": 68, "unit": "%"}, {"measurement": "Population Normal (%)", "setting": "U2OS; [1]", "result": 97, "unit": "%"}, {"measurement": "Population Pyknosed Nuclei (%)", "setting": "U2OS; [1]", "result": 18, "unit": "%"}, {"measurement": "Population Tubulin-Different-Phenotype (%)", "setting": "U2OS; [1]", "result": 65, "unit": "%"}, {"measurement": "Total Cell Count", "setting": "U2OS; [1]", "result": 153}, {"measurement": "Population Apoptotic (%)", "setting": "U2OS; [2]", "result": 33, "unit": "%"}, {"measurement": "Population Fragmented Nuclei (%)", "setting": "U2OS; [2]", "result": 24, "unit": "%"}, {"measurement": "Population Healthy Nuclei (%)", "setting": "U2OS; [2]", "result": 57, "unit": "%"}, {"measurement": "Population Hoechst High Intensity Objects (%)", "setting": "U2OS; [2]", "result": 12, "unit": "%"}, {"measurement": "Population Membrane Permeable-Phenotype (%)", "setting": "U2OS; [2]", "result": 91, "unit": "%"}, {"measurement": "Population Mitochondria Different-Phenotype (%)", "setting": "U2OS; [2]", "result": 18, "unit": "%"}, {"measurement": "Population Mitotic Cells (%)", "setting": "U2OS; [2]", "result": 66, "unit": "%"}, {"measurement": "Population Normal (%)", "setting": "U2OS; [2]", "result": 87, "unit": "%"}, {"measurement": "Population Pyknosed Nuclei (%)", "setting": "U2OS; [2]", "result": 17, "unit": "%"}, {"measurement": "Population Tubulin-Different-Phenotype (%)", "setting": "U2OS; [2]", "result": 59, "unit": "%"}, {"measurement": "Total Cell Count", "setting": "U2OS; [2]", "result": 88}, {"measurement": "Population Apoptotic (%)", "setting": "U2OS; [3]", "result": 22, "unit": "%"}, {"measurement": "Population Fragmented Nuclei (%)", "setting": "U2OS; [3]", "result": 2, "unit": "%"}, {"measurement": "Population Healthy Nuclei (%)", "setting": "U2OS; [3]", "result": 91, "unit": "%"}, {"measurement": "Population Hoechst High Intensity Objects (%)", "setting": "U2OS; [3]", "result": 2, "unit": "%"}, {"measurement": "Population Membrane Permeable-Phenotype (%)", "setting": "U2OS; [3]", "result": 11, "unit": "%"}, {"measurement": "Population Mitochondria Different-Phenotype (%)", "setting": "U2OS; [3]", "result": 22, "unit": "%"}, {"measurement": "Population Mitotic Cells (%)", "setting": "U2OS; [3]", "result": 77, "unit": "%"}, {"measurement": "Population Normal (%)", "setting": "U2OS; [3]", "result": 97, "unit": "%"}, {"measurement": "Population Pyknosed Nuclei (%)", "setting": "U2OS; [3]", "result": 6, "unit": "%"}, {"measurement": "Population Tubulin-Different-Phenotype (%)", "setting": "U2OS; [3]", "result": 27, "unit": "%"}, {"measurement": "Total Cell Count", "setting": "U2OS; [3]", "result": 204}, {"measurement": "Population Apoptotic (%)", "setting": "U2OS; [4]", "result": 66, "unit": "%"}, {"measurement": "Population Fragmented Nuclei (%)", "setting": "U2OS; [4]", "result": 8, "unit": "%"}, {"measurement": "Population Healthy Nuclei (%)", "setting": "U2OS; [4]", "result": 87, "unit": "%"}, {"measurement": "Population Hoechst High Intensity Objects (%)", "setting": "U2OS; [4]", "result": 11, "unit": "%"}, {"measurement": "Population Membrane Permeable-Phenotype (%)", "setting": "U2OS; [4]", "result": 5, "unit": "%"}, {"measurement": "Population Mitochondria Different-Phenotype (%)", "setting": "U2OS; [4]", "result": 29, "unit": "%"}, {"measurement": "Population Mitotic Cells (%)", "setting": "U2OS; [4]", "result": 33, "unit": "%"}, {"measurement": "Population Normal (%)", "setting": "U2OS; [4]", "result": 88, "unit": "%"}, {"measurement": "Population Pyknosed Nuclei (%)", "setting": "U2OS; [4]", "result": 3, "unit": "%"}, {"measurement": "Population Tubulin-Different-Phenotype (%)", "setting": "U2OS; [4]", "result": 19, "unit": "%"}, {"measurement": "Total Cell Count", "setting": "U2OS; [4]", "result": 147}, {"measurement": "Population Apoptotic (%)", "setting": "U2OS; [5]", "result": 75, "unit": "%"}, {"measurement": "Population Fragmented Nuclei (%)", "setting": "U2OS; [5]", "result": 14, "unit": "%"}, {"measurement": "Population Healthy Nuclei (%)", "setting": "U2OS; [5]", "result": 52, "unit": "%"}, {"measurement": "Population Membrane Permeable-Phenotype (%)", "setting": "U2OS; [5]", "result": 85, "unit": "%"}, {"measurement": "Population Mitochondria Different-Phenotype (%)", "setting": "U2OS; [5]", "result": 11, "unit": "%"}, {"measurement": "Population Mitotic Cells (%)", "setting": "U2OS; [5]", "result": 25, "unit": "%"}, {"measurement": "Population Pyknosed Nuclei (%)", "setting": "U2OS; [5]", "result": 32, "unit": "%"}, {"measurement": "Population Tubulin-Different-Phenotype (%)", "setting": "U2OS; [5]", "result": 36, "unit": "%"}, {"measurement": "Total Cell Count", "setting": "U2OS; [5]", "result": 205}, {"measurement": "Population Apoptotic (%)", "setting": "U2OS; [6]", "result": 76, "unit": "%"}, {"measurement": "Population Fragmented Nuclei (%)", "setting": "U2OS; [6]", "result": 31, "unit": "%"}, {"measurement": "Population Healthy Nuclei (%)", "setting": "U2OS; [6]", "result": 44, "unit": "%"}, {"measurement": "Population Hoechst High Intensity Objects (%)", "setting": "U2OS; [6]", "result": 4, "unit": "%"}, {"measurement": "Population Membrane Permeable-Phenotype (%)", "setting": "U2OS; [6]", "result": 94, "unit": "%"}, {"measurement": "Population Mitochondria Different-Phenotype (%)", "setting": "U2OS; [6]", "result": 12, "unit": "%"}, {"measurement": "Population Mitotic Cells (%)", "setting": "U2OS; [6]", "result": 23, "unit": "%"}, {"measurement": "Population Normal (%)", "setting": "U2OS; [6]", "result": 95, "unit": "%"}, {"measurement": "Population Pyknosed Nuclei (%)", "setting": "U2OS; [6]", "result": 23, "unit": "%"}, {"measurement": "Population Tubulin-Different-Phenotype (%)", "setting": "U2OS; [6]", "result": 53, "unit": "%"}, {"measurement": "Total Cell Count", "setting": "U2OS; [6]", "result": 118}, {"measurement": "Population Apoptotic (%)", "setting": "U2OS; [7]", "result": 26, "unit": "%"}, {"measurement": "Population Fragmented Nuclei (%)", "setting": "U2OS; [7]", "result": 2, "unit": "%"}, {"measurement": "Population Healthy Nuclei (%)", "setting": "U2OS; [7]", "result": 89, "unit": "%"}, {"measurement": "Population Hoechst High Intensity Objects (%)", "setting": "U2OS; [7]", "result": 1, "unit": "%"}, {"measurement": "Population Membrane Permeable-Phenotype (%)", "setting": "U2OS; [7]", "result": 8, "unit": "%"}, {"measurement": "Population Mitochondria Different-Phenotype (%)", "setting": "U2OS; [7]", "result": 22, "unit": "%"}, {"measurement": "Population Mitotic Cells (%)", "setting": "U2OS; [7]", "result": 73, "unit": "%"}, {"measurement": "Population Normal (%)", "setting": "U2OS; [7]", "result": 98, "unit": "%"}, {"measurement": "Population Pyknosed Nuclei (%)", "setting": "U2OS; [7]", "result": 7, "unit": "%"}, {"measurement": "Population Tubulin-Different-Phenotype (%)", "setting": "U2OS; [7]", "result": 31, "unit": "%"}, {"measurement": "Total Cell Count", "setting": "U2OS; [7]", "result": 302}, {"measurement": "Population Apoptotic (%)", "setting": "U2OS; [8]", "result": 16, "unit": "%"}, {"measurement": "Population Fragmented Nuclei (%)", "setting": "U2OS; [8]", "result": 6, "unit": "%"}, {"measurement": "Population Healthy Nuclei (%)", "setting": "U2OS; [8]", "result": 87, "unit": "%"}, {"measurement": "Population Hoechst High Intensity Objects (%)", "setting": "U2OS; [8]", "result": 8, "unit": "%"}, {"measurement": "Population Membrane Permeable-Phenotype (%)", "setting": "U2OS; [8]", "result": 7, "unit": "%"}, {"measurement": "Population Mitochondria Different-Phenotype (%)", "setting": "U2OS; [8]", "result": 32, "unit": "%"}, {"measurement": "Population Mitotic Cells (%)", "setting": "U2OS; [8]", "result": 83, "unit": "%"}, {"measurement": "Population Normal (%)", "setting": "U2OS; [8]", "result": 91, "unit": "%"}, {"measurement": "Population Pyknosed Nuclei (%)", "setting": "U2OS; [8]", "result": 5, "unit": "%"}, {"measurement": "Population Tubulin-Different-Phenotype (%)", "setting": "U2OS; [8]", "result": 18, "unit": "%"}, {"measurement": "Total Cell Count", "setting": "U2OS; [8]", "result": 205}]}]}
